Assays:
[1] = target: Protein kinase C beta type (Homo sapiens, UniProt P05771); assay: Inhibition of PKCbeta1 by SPA
[2] = target: Protein kinase C alpha type (Homo sapiens, UniProt P17252); assay: Inhibition of PKCalpha by SPA
[3] = target: Protein kinase C theta type (Homo sapiens, UniProt Q04759); assay: Inhibition of PKCtheta by SPA
[4] = target: T1, Protein kinase C epsilon type (Homo sapiens, UniProt Q02156); assay: Inhibition of PKCepsilon by SPA
T1 sequence (Q02156 whole entry): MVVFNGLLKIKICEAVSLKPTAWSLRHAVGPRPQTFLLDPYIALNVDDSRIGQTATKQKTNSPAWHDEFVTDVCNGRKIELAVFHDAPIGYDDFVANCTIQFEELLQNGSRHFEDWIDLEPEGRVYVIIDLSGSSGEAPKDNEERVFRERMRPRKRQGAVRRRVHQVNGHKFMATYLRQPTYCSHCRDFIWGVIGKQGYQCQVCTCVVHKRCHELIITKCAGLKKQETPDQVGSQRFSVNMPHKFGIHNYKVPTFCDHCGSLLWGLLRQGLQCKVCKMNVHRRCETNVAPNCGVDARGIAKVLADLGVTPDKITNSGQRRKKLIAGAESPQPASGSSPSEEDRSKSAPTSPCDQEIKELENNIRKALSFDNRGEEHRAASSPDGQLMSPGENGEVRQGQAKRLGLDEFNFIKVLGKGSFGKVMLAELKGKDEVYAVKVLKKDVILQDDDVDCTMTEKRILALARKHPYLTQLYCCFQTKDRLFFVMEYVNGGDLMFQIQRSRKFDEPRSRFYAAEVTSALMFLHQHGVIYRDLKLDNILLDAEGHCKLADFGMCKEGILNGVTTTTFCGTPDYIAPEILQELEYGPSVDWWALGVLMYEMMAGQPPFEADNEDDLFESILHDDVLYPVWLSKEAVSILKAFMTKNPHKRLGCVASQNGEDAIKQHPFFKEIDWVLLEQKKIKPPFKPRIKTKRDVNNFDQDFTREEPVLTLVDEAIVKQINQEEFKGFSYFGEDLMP

[5] = target: Protein kinase C eta type (Homo sapiens, UniProt P24723); assay: Inhibition of PKCeta by SPA
[6] = target: Protein kinase C delta type (Homo sapiens, UniProt Q05655); assay: Inhibition of PKCdelta by SPA
[7] = Volume of distribution at steady state in OFA rat at 5 mg/kg, iv; assay type: ADME, organism-based; design: dose 5 mg/kg, route intravenous; conditions: in vivo, read-out: Vdss
In short: (§1)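 Rats dosed either 5 mg/kg iv in 75% saline (0.9%)-25% PEG400 or 20 mg/kg po in 75% water-25% PEG400. OFA or Lewis rats were used depending on the compound. Values are averages of three animals. AUC is extrapolated to infinity. Oral bioavailability (F) comes from the po and iv exposures.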

[8] = Oral bioavailability in OFA rat at 20 mg/kg, po; assay type: ADME, organism-based; conditions: in vivo; in short: as §1
[9] = Clearance in OFA rat at 5 mg/kg, iv; assay type: ADME, organism-based; design: dose 5 mg/kg, route intravenous; conditions: in vivo; in short: as §1
[10] = Cmax in OFA rat at 20 mg/kg, po; assay type: ADME, organism-based; design: dose 20 mg/kg, route oral; conditions: in vivo; in short: as §1
[11] = AUC (0 to infinity) in OFA rat at 5 mg/kg, iv; assay type: ADME, organism-based; design: time infinity, dose 5 mg/kg, route intravenous; conditions: plasma; in short: as §1
[12] = Elimination half life in OFA rat at 5 mg/kg, iv; assay type: ADME, organism-based; design: dose 5 mg/kg, route intravenous; conditions: in vivo, read-out: beta t1/2 (converted); in short: as §1
[13] = Tmax in OFA rat at 20 mg/kg, po; assay type: ADME, organism-based; design: dose 20 mg/kg, route oral; conditions: in vivo; in short: as §1
[14] = AUC (0 to infinity) in OFA rat at 20 mg/kg, po; assay type: ADME, organism-based; design: dose 20 mg/kg, route oral, time infinity; conditions: plasma; in short: as §1
cells = conditions: Homo sapiens, Jurkat
[15] = Dissociation constant, pKa of the compound; assay type: physicochemical
[16] = Oral bioavailability in Lewis rat at 20 mg/kg, po; assay type: ADME, organism-based; conditions: in vivo; in short: as §1
[17] = Volume of distribution at steady state in Lewis rat at 5 mg/kg, iv; assay type: ADME, organism-based; design: dose 5 mg/kg, route intravenous; conditions: in vivo, read-out: Vdss; in short: as §1
[18] = Clearance in Lewis rat at 5 mg/kg, iv; assay type: ADME, organism-based; design: dose 5 mg/kg, route intravenous; conditions: in vivo; in short: as §1
[19] = AUC (0 to infinity) in Lewis rat at 5 mg/kg, iv; assay type: ADME, organism-based; design: time infinity, dose 5 mg/kg, route intravenous; conditions: plasma; in short: as §1
[20] = AUC (0 to infinity) in Lewis rat at 20 mg/kg, po; assay type: ADME, organism-based; design: time infinity, dose 20 mg/kg, route oral; conditions: plasma; in short: as §1
[21] = Cmax in Lewis rat at 20 mg/kg, po; assay type: ADME, organism-based; design: dose 20 mg/kg, route oral; conditions: in vivo; in short: as §1
[22] = Elimination half life in Lewis rat at 5 mg/kg, iv; assay type: ADME, organism-based; design: dose 5 mg/kg, route intravenous; conditions: in vivo, read-out: beta t1/2 (converted); in short: as §1
[23] = Tmax in Lewis rat at 20 mg/kg, po; assay type: ADME, organism-based; design: dose 20 mg/kg, route oral; conditions: in vivo; in short: as §1

Sequence of Protein kinase C beta type (P05771 whole entry): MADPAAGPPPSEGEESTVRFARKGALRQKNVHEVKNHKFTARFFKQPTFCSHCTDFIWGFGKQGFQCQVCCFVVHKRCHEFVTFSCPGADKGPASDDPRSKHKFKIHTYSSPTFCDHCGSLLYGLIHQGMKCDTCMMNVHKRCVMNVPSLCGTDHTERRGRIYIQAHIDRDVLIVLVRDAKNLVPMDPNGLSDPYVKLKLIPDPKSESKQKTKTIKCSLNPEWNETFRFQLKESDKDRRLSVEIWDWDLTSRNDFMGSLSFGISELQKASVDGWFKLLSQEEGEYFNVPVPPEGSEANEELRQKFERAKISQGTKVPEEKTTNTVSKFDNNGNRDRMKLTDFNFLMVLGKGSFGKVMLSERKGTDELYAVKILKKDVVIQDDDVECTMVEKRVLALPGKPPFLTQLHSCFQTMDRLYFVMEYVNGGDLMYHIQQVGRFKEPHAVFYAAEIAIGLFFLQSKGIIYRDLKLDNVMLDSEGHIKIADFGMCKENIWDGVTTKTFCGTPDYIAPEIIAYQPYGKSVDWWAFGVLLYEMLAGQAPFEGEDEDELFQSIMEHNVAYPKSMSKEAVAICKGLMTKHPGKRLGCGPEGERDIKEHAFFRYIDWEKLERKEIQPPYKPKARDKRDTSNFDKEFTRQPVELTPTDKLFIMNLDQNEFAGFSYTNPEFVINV
Sequence of Protein kinase C delta type (Q05655 whole entry): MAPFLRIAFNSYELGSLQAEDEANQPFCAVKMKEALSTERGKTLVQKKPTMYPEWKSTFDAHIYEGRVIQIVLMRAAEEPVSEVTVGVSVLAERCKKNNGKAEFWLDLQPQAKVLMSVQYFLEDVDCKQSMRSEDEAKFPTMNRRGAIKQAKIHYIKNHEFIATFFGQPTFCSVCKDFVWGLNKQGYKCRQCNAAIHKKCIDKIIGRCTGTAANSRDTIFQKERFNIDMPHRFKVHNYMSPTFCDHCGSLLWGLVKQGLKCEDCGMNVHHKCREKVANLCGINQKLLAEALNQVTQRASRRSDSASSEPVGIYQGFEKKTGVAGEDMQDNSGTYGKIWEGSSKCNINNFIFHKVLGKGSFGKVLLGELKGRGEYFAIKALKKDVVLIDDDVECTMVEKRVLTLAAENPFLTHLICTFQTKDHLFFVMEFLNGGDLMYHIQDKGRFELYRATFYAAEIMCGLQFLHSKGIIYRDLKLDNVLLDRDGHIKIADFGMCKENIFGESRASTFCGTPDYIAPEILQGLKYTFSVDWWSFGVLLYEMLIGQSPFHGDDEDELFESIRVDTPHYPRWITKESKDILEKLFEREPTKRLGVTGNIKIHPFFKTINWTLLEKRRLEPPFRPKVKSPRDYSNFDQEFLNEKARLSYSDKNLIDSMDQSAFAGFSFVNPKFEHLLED
Sequence of Protein kinase C eta type (P24723 whole entry): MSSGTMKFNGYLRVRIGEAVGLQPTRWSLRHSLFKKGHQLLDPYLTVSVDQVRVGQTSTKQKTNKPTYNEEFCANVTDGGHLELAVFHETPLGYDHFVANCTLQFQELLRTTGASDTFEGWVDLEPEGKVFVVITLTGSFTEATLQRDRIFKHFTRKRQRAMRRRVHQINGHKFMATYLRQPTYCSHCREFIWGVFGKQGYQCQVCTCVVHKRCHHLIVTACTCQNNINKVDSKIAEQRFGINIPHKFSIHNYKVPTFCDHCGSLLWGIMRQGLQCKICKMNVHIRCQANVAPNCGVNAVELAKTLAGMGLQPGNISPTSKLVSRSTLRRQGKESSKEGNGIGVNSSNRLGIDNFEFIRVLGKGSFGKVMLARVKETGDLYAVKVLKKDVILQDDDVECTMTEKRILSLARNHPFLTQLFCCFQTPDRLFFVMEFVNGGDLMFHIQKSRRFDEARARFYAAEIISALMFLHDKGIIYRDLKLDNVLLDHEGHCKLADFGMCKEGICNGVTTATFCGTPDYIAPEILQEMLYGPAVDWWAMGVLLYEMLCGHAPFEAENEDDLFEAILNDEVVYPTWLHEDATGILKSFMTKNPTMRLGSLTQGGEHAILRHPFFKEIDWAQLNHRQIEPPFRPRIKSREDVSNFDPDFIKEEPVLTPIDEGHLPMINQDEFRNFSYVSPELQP
Sequence of Protein kinase C theta type (Q04759 whole entry): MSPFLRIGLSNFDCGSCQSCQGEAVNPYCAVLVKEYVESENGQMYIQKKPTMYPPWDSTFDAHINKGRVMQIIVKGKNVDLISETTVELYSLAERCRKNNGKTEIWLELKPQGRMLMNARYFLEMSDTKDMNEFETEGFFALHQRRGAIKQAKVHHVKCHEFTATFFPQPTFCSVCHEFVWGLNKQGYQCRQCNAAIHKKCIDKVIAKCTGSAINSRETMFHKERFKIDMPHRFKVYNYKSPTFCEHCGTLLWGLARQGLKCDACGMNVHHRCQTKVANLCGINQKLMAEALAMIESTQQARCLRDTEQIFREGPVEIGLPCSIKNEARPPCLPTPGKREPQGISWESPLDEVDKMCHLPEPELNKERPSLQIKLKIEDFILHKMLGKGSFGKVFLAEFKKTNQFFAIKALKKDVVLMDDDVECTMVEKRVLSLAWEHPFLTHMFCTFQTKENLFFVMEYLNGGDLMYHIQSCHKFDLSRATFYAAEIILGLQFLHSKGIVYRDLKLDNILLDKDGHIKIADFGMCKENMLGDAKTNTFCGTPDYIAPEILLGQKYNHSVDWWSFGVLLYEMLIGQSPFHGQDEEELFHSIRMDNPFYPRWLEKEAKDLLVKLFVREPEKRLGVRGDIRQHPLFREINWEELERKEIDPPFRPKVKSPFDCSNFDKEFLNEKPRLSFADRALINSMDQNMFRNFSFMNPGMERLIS

SMILES | IC50 [1] [nM] | IC50 [2] [nM] | IC50 [3] [nM] | IC50 [4] [nM] | IC50 [5] [nM] | IC50 [6] [nM] | IC50 (cells) [nM] | further results
CN(C)CCCn1cc(C2=C(c3cccc4ccccc34)C(=O)NC2=O)c2ccccc21 | 60 | 98 | 165 | > 315 | 349 | 207 | – | –
CN(C)CCOc1cc(C2=C(c3c[nH]c4ccccc34)C(=O)NC2=O)c2ccccc2c1 | 2.1 | 2.2 | 3.3 | 5.5 | 11 | 4.4 | 69 | Vd [7]: 48.2 L/kg; bioavailability [8]: 1%; clearance [9]: 30.9 mL/min/kg; Cmax [10]: 16.2 ng/mL; AUC(0-inf) [11]: 2690 ng·h/mL; half-life [12]: 1240 min; Tmax [13]: 30 min; AUC(0-inf) [14]: 154 ng·h/mL
CN1CCN(c2cccc(C3=C(c4c[nH]c5ccccc45)C(=O)NC3=O)c2)CC1 | 36 | 7.1 | 76 | 59 | 36 | 97 | 277 | pKa [15]: 7.5

Continued, in another order:

IC50 [1] [nM] | IC50 [2] [nM] | IC50 [3] [nM] | IC50 [4] [nM] | IC50 [5] [nM] | IC50 [6] [nM] | IC50 (cells) [nM] | SMILES | further results
1.8 | 0.9 | 4.8 | 19 | 25 | 7.3 | 50 | CN1CCN(c2cc(C3=C(c4c[nH]c5ccccc45)C(=O)NC3=O)c3ccccc3c2)CC1 | bioavailability [16]: 12%; Vd [17]: 12 L/kg; clearance [18]: 19.3 mL/min/kg; AUC(0-inf) [19]: 4320 ng·h/mL; AUC(0-inf) [20]: 1990 ng·h/mL; Cmax [21]: 242 ng/mL; half-life [22]: 270 min; Tmax [23]: 2 h
1.6 | 2.3 | 6.7 | 6.6 | 10 | 8.7 | – | CN(C)CCCn1cc(C2=C(c3c[nH]c4ccccc34)C(=O)NC2=O)c2ccccc21 [GF-109203] | –
